Measured values reported in ChEMBL document CHEMBL5058577, “EUbOPEN Chemogenomics Library 2 (Multiplex)” (2022).

Tested on: Fibroblast
Assay: Multiplex assay against human fibroblast
Type: toxicity, cell-based
In short: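 Live cells carried four stains from seeding: Hoechst33342, BioTracker Green Microtubule Cytoskeleton Dye, MitoTracker Red and Annexin V Alexa Fluor 680. They were imaged on a CQ1 microscope at 37°C and 5% CO2 after compound addition. Using CellPathfinder machine-learning gating, cells were split into Hoechst high-intensity objects or normal cells, normal cells into healthy, pyknosed or fragmented nuclei, and pyknosed cells into mitotic or apoptotic; tubulin, mitochondrial-mass and membrane-permeability phenotypes are per cents of healthy-nucleus cells.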

[1] = 12 h, 1 µM, compound concentration 1 uM, replicate 1
[2] = 12 h, 1 µM, compound concentration 1 uM, replicate 2
[3] = 12 h, 10 µM, compound concentration 10 uM, replicate 1
[4] = 12 h, 10 µM, compound concentration 10 uM, replicate 2
[5] = 24 h, 1 µM, compound concentration 1 uM, replicate 1
[6] = 24 h, 1 µM, compound concentration 1 uM, replicate 2
[7] = 24 h, 10 µM, compound concentration 10 uM, replicate 1
[8] = 24 h, 10 µM, compound concentration 10 uM, replicate 2
[9] = 48 h, 1 µM, compound concentration 1 uM, replicate 1
[10] = 48 h, 1 µM, compound concentration 1 uM, replicate 2
[11] = 48 h, 10 µM, compound concentration 10 uM, replicate 1
[12] = 48 h, 10 µM, compound concentration 10 uM, replicate 2

CCC(=O)OCC(=O)[C@@]1(OC(=O)CC)[C@@H](C)C[C@H]2[C@@H]3CCC4=CC(=O)C=C[C@]4(C)[C@@]3(Cl)[C@@H](O)C[C@@]21C [BECLOMETHASONE DIPROPIONATE]
Population Apoptotic (%) [1]: 38% | Population Fragmented Nuclei (%) [1]: 13% | Population Healthy Nuclei (%) [1]: 73% | Population Hoechst High Intensity Objects (%) [1]: 3% | Population Membrane Permeable-Phenotype (%) [1]: 1% | Population Mitochondria Different-Phenotype (%) [1]: 2% | Population Mitotic Cells (%) [1]: 61% | Population Normal (%) [1]: 96% | Population Pyknosed Nuclei (%) [1]: 13% | Population Tubulin-Different-Phenotype (%) [1]: 47% | Total Cell Count [1]: 135 | Population Apoptotic (%) [2]: 42% | Population Fragmented Nuclei (%) [2]: 30% | Population Healthy Nuclei (%) [2]: 40% | Population Membrane Permeable-Phenotype (%) [2]: 5% | Population Mitochondria Different-Phenotype (%) [2]: 10% | Population Mitotic Cells (%) [2]: 57% | Population Pyknosed Nuclei (%) [2]: 30% | Population Tubulin-Different-Phenotype (%) [2]: 63% | Total Cell Count [2]: 155 | Population Apoptotic (%) [3]: 40% | Population Fragmented Nuclei (%) [3]: 9% | Population Healthy Nuclei (%) [3]: 69% | Population Hoechst High Intensity Objects (%) [3]: 8% | Population Membrane Permeable-Phenotype (%) [3]: 1% | Population Mitochondria Different-Phenotype (%) [3]: 17% | Population Mitotic Cells (%) [3]: 60% | Population Normal (%) [3]: 91% | Population Pyknosed Nuclei (%) [3]: 20% | Population Tubulin-Different-Phenotype (%) [3]: 87% | Total Cell Count [3]: 157 | Population Fragmented Nuclei (%) [4]: 32% | Population Healthy Nuclei (%) [4]: 42% | Population Hoechst High Intensity Objects (%) [4]: 5% | Population Membrane Permeable-Phenotype (%) [4]: 15% | Population Mitochondria Different-Phenotype (%) [4]: 20% | Population Mitotic Cells (%) [4]: 59% | Population Normal (%) [4]: 94% | Population Pyknosed Nuclei (%) [4]: 24% | Population Tubulin-Different-Phenotype (%) [4]: 94% | Total Cell Count [4]: 96 | Population Apoptotic (%) [5]: 50% | Population Fragmented Nuclei (%) [5]: 16% | Population Healthy Nuclei (%) [5]: 65% | Population Hoechst High Intensity Objects (%) [5]: 1% | Population Membrane Permeable-Phenotype (%) [5]: 3% | Population Mitochondria Different-Phenotype (%) [5]: 2% | Population Mitotic Cells (%) [5]: 50% | Population Normal (%) [5]: 98% | Population Pyknosed Nuclei (%) [5]: 18% | Population Tubulin-Different-Phenotype (%) [5]: 34% | Total Cell Count [5]: 134 | Population Apoptotic (%) [6]: 47% | Population Fragmented Nuclei (%) [6]: 30% | Population Healthy Nuclei (%) [6]: 45% | Population Hoechst High Intensity Objects (%) [6]: 6% | Population Membrane Permeable-Phenotype (%) [6]: 7% | Population Mitochondria Different-Phenotype (%) [6]: 7% | Population Mitotic Cells (%) [6]: 52% | Population Normal (%) [6]: 93% | Population Pyknosed Nuclei (%) [6]: 24% | Population Tubulin-Different-Phenotype (%) [6]: 60% | Total Cell Count [6]: 150 | Population Apoptotic (%) [7]: 40% | Population Fragmented Nuclei (%) [7]: 13% | Population Healthy Nuclei (%) [7]: 66% | Population Hoechst High Intensity Objects (%) [7]: 6% | Population Membrane Permeable-Phenotype (%) [7]: 1% | Population Mitochondria Different-Phenotype (%) [7]: 30% | Population Mitotic Cells (%) [7]: 59% | Population Normal (%) [7]: 93% | Population Pyknosed Nuclei (%) [7]: 19% | Population Tubulin-Different-Phenotype (%) [7]: 86% | Total Cell Count [7]: 148 | Population Apoptotic (%) [8]: 19% | Population Fragmented Nuclei (%) [8]: 38% | Population Healthy Nuclei (%) [8]: 40% | Population Membrane Permeable-Phenotype (%) [8]: 15% | Population Mitochondria Different-Phenotype (%) [8]: 12% | Population Mitotic Cells (%) [8]: 80% | Population Pyknosed Nuclei (%) [8]: 21% | Population Tubulin-Different-Phenotype (%) [8]: 79% | Total Cell Count [8]: 104 | Population Apoptotic (%) [9]: 28% | Population Fragmented Nuclei (%) [9]: 13% | Population Healthy Nuclei (%) [9]: 56% | Population Hoechst High Intensity Objects (%) [9]: 3% | Population Membrane Permeable-Phenotype (%) [9]: 1% | Population Mitochondria Different-Phenotype (%) [9]: 15% | Population Mitotic Cells (%) [9]: 71% | Population Normal (%) [9]: 96% | Population Pyknosed Nuclei (%) [9]: 30% | Population Tubulin-Different-Phenotype (%) [9]: 61% | Total Cell Count [9]: 132 | Population Apoptotic (%) [10]: 52% | Population Fragmented Nuclei (%) [10]: 31% | Population Healthy Nuclei (%) [10]: 41% | Population Hoechst High Intensity Objects (%) [10]: 7% | Population Membrane Permeable-Phenotype (%) [10]: 5% | Population Mitochondria Different-Phenotype (%) [10]: 9% | Population Mitotic Cells (%) [10]: 47% | Population Normal (%) [10]: 92% | Population Pyknosed Nuclei (%) [10]: 27% | Population Tubulin-Different-Phenotype (%) [10]: 54% | Total Cell Count [10]: 143 | Population Apoptotic (%) [11]: 67% | Population Fragmented Nuclei (%) [11]: 21% | Population Healthy Nuclei (%) [11]: 54% | Population Hoechst High Intensity Objects (%) [11]: 6% | Population Membrane Permeable-Phenotype (%) [11]: 0% | Population Mitochondria Different-Phenotype (%) [11]: 47% | Population Mitotic Cells (%) [11]: 32% | Population Normal (%) [11]: 93% | Population Pyknosed Nuclei (%) [11]: 24% | Population Tubulin-Different-Phenotype (%) [11]: 76% | Total Cell Count [11]: 162 | Population Apoptotic (%) [12]: 37% | Population Fragmented Nuclei (%) [12]: 33% | Population Healthy Nuclei (%) [12]: 33% | Population Hoechst High Intensity Objects (%) [12]: 3% | Population Membrane Permeable-Phenotype (%) [12]: 18% | Population Mitochondria Different-Phenotype (%) [12]: 15% | Population Mitotic Cells (%) [12]: 62% | Population Normal (%) [12]: 96% | Population Pyknosed Nuclei (%) [12]: 33% | Population Tubulin-Different-Phenotype (%) [12]: 84% | Total Cell Count [12]: 99
